The record followed here is paper PMC12278411 (Acta Pharmaceutica Sinica. B, 2025).

Bounds are passed on as bounds.

Series [1] is described as follows: Pharmacokinetic study in mice, i.v. and p.o. The format is in vivo. The conditions noted are these: BALB/c, mouse, plasma, 10 mg/kg.
For series [2], the system named is APAP-induced ALI (650 mg/kg APAP). In words: Survival period in APAP-induced acute liver injury. The format is in vivo, C57BL/6 mice. The conditions noted are these: APAP 650 mg/kg, 96 h observation. A digest of the protocol: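 Male C57BL/6 mice (24–25 g), fasted 16 h with free water, randomised 10 per group. APAP 650 mg/kg i.p., immediately followed by oral test compound (5, 10 or 20 mg/kg; reference groups NAC 30 mg/kg or a RIPK2 inhibitor 10 mg/kg). A second dose was given 12 h after induction. Saline controls included. Survival followed over 96 h.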

Series [3] deals with RIPK2 (h) (Homo sapiens, UniProt O43353). In words: RIPK2 kinase assay. The series is classed as biochemical.
Sequence of RIPK2 (h) (O43353 whole entry): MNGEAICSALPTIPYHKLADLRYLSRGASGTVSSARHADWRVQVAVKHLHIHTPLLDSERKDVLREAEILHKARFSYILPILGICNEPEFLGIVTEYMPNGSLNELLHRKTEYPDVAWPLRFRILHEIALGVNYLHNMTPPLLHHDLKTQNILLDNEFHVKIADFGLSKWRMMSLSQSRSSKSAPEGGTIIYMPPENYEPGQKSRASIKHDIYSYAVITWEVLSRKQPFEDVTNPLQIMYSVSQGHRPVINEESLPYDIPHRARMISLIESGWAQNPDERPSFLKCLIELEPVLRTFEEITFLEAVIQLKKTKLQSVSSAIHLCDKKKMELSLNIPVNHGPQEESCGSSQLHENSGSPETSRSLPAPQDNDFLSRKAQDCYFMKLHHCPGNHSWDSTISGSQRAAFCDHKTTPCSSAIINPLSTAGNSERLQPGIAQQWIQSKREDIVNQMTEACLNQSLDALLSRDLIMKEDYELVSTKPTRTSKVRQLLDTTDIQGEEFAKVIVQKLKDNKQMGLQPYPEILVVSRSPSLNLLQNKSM
The nature of series [4]: Plasma exposure test, oral 10 mg/kg. The conditions noted are these: 10 mg/kg p.o., BALB/c mice. The format is in vivo. In short, it runs like this: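 Test compound in saline with 2.5% DMSO, given orally at 10 mg/kg to BALB/c mice (20–22 g), n = 3. Blood drawn at 0.5, 2 and 6 h after dosing, centrifuged to obtain plasma. Proteins precipitated with acetonitrile containing SAHA internal standard, centrifuged again; supernatant concentrations quantified by LC–MS/MS.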

In series [5] the target is T1, RIPK1 (Homo sapiens, UniProt Q13546).
T1 sequence (Q13546 1-671): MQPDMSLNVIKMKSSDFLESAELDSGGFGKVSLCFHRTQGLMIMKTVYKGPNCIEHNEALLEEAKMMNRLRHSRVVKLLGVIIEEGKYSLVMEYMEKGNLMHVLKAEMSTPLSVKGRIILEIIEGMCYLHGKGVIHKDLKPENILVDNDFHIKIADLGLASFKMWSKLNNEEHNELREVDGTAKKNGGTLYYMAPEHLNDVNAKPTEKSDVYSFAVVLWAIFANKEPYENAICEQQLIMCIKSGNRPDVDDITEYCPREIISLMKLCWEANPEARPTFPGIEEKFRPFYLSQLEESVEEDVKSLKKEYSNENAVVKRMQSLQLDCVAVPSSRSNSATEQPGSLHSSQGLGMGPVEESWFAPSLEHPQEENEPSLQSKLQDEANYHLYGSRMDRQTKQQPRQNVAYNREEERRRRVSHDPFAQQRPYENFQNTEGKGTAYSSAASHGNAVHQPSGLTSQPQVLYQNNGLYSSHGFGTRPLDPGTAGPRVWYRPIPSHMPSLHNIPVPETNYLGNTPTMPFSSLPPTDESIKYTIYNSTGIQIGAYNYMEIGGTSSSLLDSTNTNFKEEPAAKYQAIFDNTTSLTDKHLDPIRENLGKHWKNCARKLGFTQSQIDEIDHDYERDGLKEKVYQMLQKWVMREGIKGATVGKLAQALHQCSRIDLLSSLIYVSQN
In words: RIPK1 kinase assay. The format is biochemical.

Series [6] is described as follows: Metabolic stability assay in human liver microsome. The format is in vitro ADME. For orientation: Liver microsomes are vesicles of endoplasmic reticulum, rich in cytochrome P450 enzymes.

In series [1] (iv), `CC(C)(C)S(=O)(=O)c1cc2c(Nc3ccc4scnc4c3)ncnc2cc1OCCOP(=O)(O)O` [GSK2983559, 2-((4-(benzo[d]thiazol-5-ylamino)-6-(tert-butylsulfonyl)quinazolin-7-yl)oxy)ethyl dihydrogen phosphate] gave an AUC(0-t) of 3780 ± 255 ng·h/mL, a Cmax of 5680 ± 521 ng/mL, a Vd of 9.46 ± 4.13 L/kg and a clearance of 44.3 mL/min/kg. The molecule also gave a half-life in series [1] (iv) of 2.42 ± 0.86 h. Further, in series [1] (po), the AUC(0-t) was determined as 3120 ± 1060 ng·h/mL, the Cmax was found to be 2620 ± 413 ng/mL, the bioavailability came out at 82.7% and the half-life is 2.74 ± 0.25 h. The survival of mice entry in series [2] is “significantly prolong the survival”. Further, it took 7 nM to reach half-maximal inhibition in series [3] (IC50). The “Plasma concentration 0.5 h” value in series [4] (0.5 h) is recorded as 1154 ± 125 ng/mL. Further, the “Plasma concentration 2 h” value in series [4] (2 h) was 145 ± 42 ng/mL. Moreover, in series [4] (6 h), the “Plasma concentration 6 h” value was found to be 21 ± 11 ng/mL. In series [5], this molecule gave an IC50 of over 30000 nM.
With `CC(=O)N[C@@H](CS)C(=O)O` [NAC, N-acetylcysteine], in series [2], the survival of mice entry is “only deferred the time of mortality”.
Regarding `Fc1cc2scnc2cc1Nc1ncnc2sc(C3=CCNCC3)cc12` [RP1, N-(6-fluorobenzo[d]thiazol-5-yl)-6-(1,2,3,6-tetrahydropyridin-4-yl)thieno[2,3-d]pyrimidin-4-amine], the CL in series [6] (human liver microsomes, 1 μmol/L) is given as under 12 mL/min/g·protein. Further, the half-life at 1 μmol/L in series [6] (human, pooled liver microsomes) is over 2 h. This molecule also showed an IC50 in series [3] of 9 nM. In addition, the “RIPK1 Percentage%@1 μmol/L” value in series [5] (active RIPK1 activity relative to control, 1 μmol/L) was found to be 99 ± 2%.

As usually defined, the AUC(0-t) is exposure summed from dosing to a finite time, without extrapolation to infinity. Read a low AUC(0-t) as less exposure. Broadly, the Cmax is the maximum level reached in the sampled fluid or tissue. The term half-life denotes the time needed for the level to fall by half in the phase considered. One may read the bioavailability as dose-corrected exposure relative to a reference, in per cent. For orientation: IC50 means the midpoint of a concentration-inhibition curve.
